Assay results reported in ChEMBL document CHEMBL3621152, “Highly Efficient Synthesis of 1,3-Dihydroxy-2-carboxycarbazole and Its Neuroprotective Effects” (ACS Med Chem Lett, 2015).
Calls of active or inactive are those of the source. The rule behind the calls is not given here.

What was measured:
[1] = Antioxidant activity assessed as DPPH radical scavenging activity at 0.3 to 100 uM incubated for 30 mins at 37 degC; type: physicochemical; conditions: 0.5 h
Outline: (§1)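 Test compound or trolox incubated with DPPH (50 µM) in MeOH at 37 °C for 30 min at the indicated concentrations; radical scavenging read as absorbance at 517 nm.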

MC65 [2] = test: Effect on Abeta42 production in human MC65 cells at 0.1 to 1 uM incubated for 48 hrs under tetracycline removal condition by ELISA method; type: functional, cell-based
Outline: (§2)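 MC65 human neuroblastoma cells, which conditionally express APP C-terminal fragment C99 under tetracycline suppression, treated under -TC conditions for 48 h; Aβ40 and Aβ42 measured in the collected medium by ELISA.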

MC65 [3] = test: Effect on Abeta40 production in human MC65 cells at 0.1 to 1 uM incubated for 48 hrs under tetracycline removal condition by ELISA method; type: functional, cell-based; outline: as §2
[4] = target: T1, Amyloid-beta precursor protein (Homo sapiens, UniProt P05067); test: Inhibition of amyloid beta oligomerization in human MC65 cells assessed as small AbetaOs formation at 0.3 uM incubated for 48 hrs under tetracycline removal condition by Western blot method; type: cell-based
Outline: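 MC65 cells incubated with compound under -TC conditions for 48 h; culture lysates analyzed by Western blot with 6E10 antibody for Aβ oligomers.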

MC65 [5] = test: Neuroprotective activity in human MC65 cells assessed as protection against tetracycline removal-induced toxicity at 10 uM incubated for 72 hrs by MTT method; type: functional, cell-based
Outline: (§3)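 Aβ toxicity in MC65 cells (C99 expression induced by tetracycline removal) with compound present at the indicated concentrations under -TC conditions for 72 h; viability read by MTT assay.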

[6] = target: T1, Amyloid-beta precursor protein; test: Inhibition of amyloid beta (1 to 42) (unknown origin) aggregation incubated for 48 hrs by Thioflavin-T Abeta aggregation assay
Outline: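 Aβ42 (10 µM) incubated with compound at the indicated concentrations for 48 h; aggregation measured by thioflavin T assay; curcumin (10 µM) used as positive control.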

MC65 [7] = test: Neuroprotective activity in human MC65 cells assessed as protection against tetracycline removal-induced toxicity at 0.3 uM incubated for 72 hrs by MTT method; type: functional, cell-based; outline: as §3
[8] = Antioxidant activity assessed as DPPH radical scavenging activity at 0.3 to 10 uM incubated for 30 mins at 37 degC; type: physicochemical; conditions: 0.5 h; outline: as §1
MC65 [9] = test: Neuroprotective activity in human MC65 cells assessed as protection against tetracycline removal-induced toxicity UP TO 10 uM incubated for 72 hrs by MTT method; type: functional, cell-based; conditions: in the assay text read “UP TO 100 uM” for “UP TO 10 uM”; outline: as §3

T1 sequence (P05067 whole entry): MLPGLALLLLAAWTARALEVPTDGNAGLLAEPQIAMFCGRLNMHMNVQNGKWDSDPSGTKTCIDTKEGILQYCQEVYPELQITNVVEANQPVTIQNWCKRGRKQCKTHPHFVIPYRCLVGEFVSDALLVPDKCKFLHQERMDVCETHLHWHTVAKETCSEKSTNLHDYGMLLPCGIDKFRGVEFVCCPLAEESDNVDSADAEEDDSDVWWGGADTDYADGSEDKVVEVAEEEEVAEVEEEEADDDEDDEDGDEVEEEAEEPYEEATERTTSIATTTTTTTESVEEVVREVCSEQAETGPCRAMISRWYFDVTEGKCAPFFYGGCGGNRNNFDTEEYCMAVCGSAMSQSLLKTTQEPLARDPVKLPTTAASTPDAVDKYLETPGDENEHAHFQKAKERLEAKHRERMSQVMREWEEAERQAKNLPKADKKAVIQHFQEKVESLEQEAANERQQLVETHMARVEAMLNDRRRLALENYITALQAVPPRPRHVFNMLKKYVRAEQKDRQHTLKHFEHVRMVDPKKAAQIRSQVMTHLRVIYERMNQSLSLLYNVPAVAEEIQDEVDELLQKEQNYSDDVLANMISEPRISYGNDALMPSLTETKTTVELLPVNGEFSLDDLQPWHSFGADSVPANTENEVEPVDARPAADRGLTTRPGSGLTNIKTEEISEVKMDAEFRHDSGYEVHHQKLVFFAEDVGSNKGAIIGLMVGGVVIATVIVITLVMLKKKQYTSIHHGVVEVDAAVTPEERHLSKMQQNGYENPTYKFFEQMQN

## O=C(O)c1c(O)cc2c([nH]c3ccccc32)c1O
[1]
  Activity: Active
MC65 [2]
  Activity: inactive
MC65 [3]
  Activity: inactive
[4]
  inhibition: Active
MC65 [5]
  Activity: Active
[6]
  IC50: 15 µM
  inhibition: Dose-dependent effect
MC65 [7]
  Activity: Active

## Cc1c(C)c2c(c(C)c1O)CCC(C)(C(=O)O)O2 (stereo not given) [TROLOX]
[8]
  Activity: Active

## O=C(O)c1c(O)cccc1O
MC65 [9]
  Activity: inactive
